Measured values published in ChEMBL document CHEMBL5674867, “The SUV39H1 inhibitor chaetocin induces differentiation and shows synergistic cytotoxicity with other epigenetic drugs in acute myeloid leukemia cells” (Blood Cancer J, 2015).
Activity calls are given as the source filed them.

Experiments:
HL-60 [1] = experiment: Induction of myeloid differentiation in human HL-60 cells at 50 nM in combination with 20 nM chaetocin measured after 12 hrs by Liu's staining method; assay type: functional, cell-based
Summary of the method: (§1)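 Cells received single epigenetic inhibitors or combinations and were collected by cytospin. After Liu's staining (reagent A 1 min, reagent B 2.5 min), differentiated cells were counted under a light microscope. Mean ± s.e. of three independent experiments.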

HL-60 [2] = experiment: Cytotoxicity against human HL-60 cells at 20 nM assessed as decrease in cell viability in combination with 50 nM JQ-1 measured after 24 hrs by MTT assay; assay type: functional, cell-based
U-937 [3] = experiment: Induction of myeloid differentiation in human U-937 cells at 50 nM in combination with 20 nM chaetocin measured after 12 hrs by Liu's staining method; assay type: functional, cell-based; summary of the method: as §1
KG-1a [4] = experiment: Cytotoxicity against human KG-1a cells at 20 nM assessed as decrease in cell viability in combination with 50 nM JQ-1 measured after 24 hrs by MTT assay; assay type: functional, cell-based
KG-1a [5] = experiment: Induction of myeloid differentiation in human KG-1a cells at 50 nM in combination with 20 nM chaetocin measured after 12 hrs by Liu's staining method; assay type: functional, cell-based; summary of the method: as §1
U-937 [6] = experiment: Cytotoxicity against human U-937 cells at 20 nM assessed as decrease in cell viability in combination with 50 nM JQ-1 measured after 24 hrs by MTT assay; assay type: functional, cell-based
U-937 [7] = experiment: Cytotoxicity against human U-937 cells at 20 nM assessed as decrease in cell viability in combination with 0.5 uM SAHA measured after 24 hrs by MTT assay; assay type: functional
HL-60 [8] = experiment: Cytotoxicity against human HL-60 cells at 20 nM assessed as decrease in cell viability in combination with 0.5 uM SAHA measured after 24 hrs by MTT assay; assay type: functional
KG-1a [9] = experiment: Cytotoxicity against human KG-1a cells at 20 nM assessed as decrease in cell viability in combination with 0.5 uM SAHA measured after 24 hrs by MTT assay; assay type: functional
[10] = molecular target: T1, Histone-lysine N-methyltransferase SUV39H1 (Homo sapiens) (UniProt O43463); conditions: U-937, dose 20.0 nM, time 48.0 hrs
T1 sequence (whole entry): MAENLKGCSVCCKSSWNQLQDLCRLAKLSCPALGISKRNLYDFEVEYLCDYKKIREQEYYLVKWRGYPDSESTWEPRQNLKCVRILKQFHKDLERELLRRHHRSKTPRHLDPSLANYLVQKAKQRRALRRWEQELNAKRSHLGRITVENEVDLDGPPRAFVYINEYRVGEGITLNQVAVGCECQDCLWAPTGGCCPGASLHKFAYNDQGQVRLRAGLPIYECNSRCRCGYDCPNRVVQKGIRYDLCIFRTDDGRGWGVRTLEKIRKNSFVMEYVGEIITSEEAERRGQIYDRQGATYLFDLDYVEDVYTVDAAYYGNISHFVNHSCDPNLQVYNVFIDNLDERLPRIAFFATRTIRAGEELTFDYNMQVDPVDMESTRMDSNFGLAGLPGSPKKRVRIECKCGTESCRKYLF

[11] = molecular target: T1, Histone-lysine N-methyltransferase SUV39H1 (Homo sapiens); conditions: U-937, dose 20.0 nM, time 48.0 hrs; remark: listed apart in the source
KG-1a [12] = experiment: Induction of myeloid differentiation in human KG-1a cells at 20 nM assessed as decrease in G9a mRNA expression measured after 48 hrs by RT-PCR assay; assay type: functional, cell-based
Summary of the method: (§2)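 Treatment was 48 h. Total RNA (1 µg) was reverse transcribed, then SYBR green real-time PCR was run with actin as internal control: 95 °C 5 min, then 30 cycles of 95 °C/45 s, 60 °C/45 s, 72 °C/45 s. Mean ± s.e. of three independent experiments, compared with untreated control.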

[13] = molecular target: T1, Histone-lysine N-methyltransferase SUV39H1 (Homo sapiens); conditions: KG-1a, dose 20.0 nM, time 48.0 hrs
U-937 [14] = experiment: Induction of myeloid differentiation in human U-937 cells at 20 nM assessed as increase in CD11b mRNA expression measured after 48 hrs by RT-PCR assay; assay type: functional, cell-based; summary of the method: as §2
U-937 [15] = experiment: Induction of myeloid differentiation in human U-937 cells at 20 nM assessed as decrease in G9a mRNA expression measured after 48 hrs by RT-PCR assay; assay type: functional, cell-based; summary of the method: as §2
HL-60 [16] = experiment: Induction of myeloid differentiation in human HL-60 cells at 20 nM assessed as reduction of nucleus to cytoplasm ratio measured after 12 hrs by Liu's staining method; assay type: functional, cell-based
Summary of the method: (§3)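 Cells exposed 12 h were spun onto slides by cytospin. They were stained with Liu's reagent A for 1 min, then reagent B for 2.5 min, and morphology was examined by light microscopy.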

U-937 [17] = experiment: Induction of myeloid differentiation in human U-937 cells at 20 nM assessed as decrease in SUV39H1 mRNA expression measured after 48 hrs by RT-PCR assay; assay type: functional, cell-based; summary of the method: as §2
[18] = molecular target: T1, Histone-lysine N-methyltransferase SUV39H1 (Homo sapiens); conditions: KG-1a, dose 20.0 nM, time 48.0 hrs; remark: listed apart in the source
HL-60 [19] = experiment: Induction of myeloid differentiation in human HL-60 cells at 20 nM assessed as decrease in G9a mRNA expression measured after 48 hrs by RT-PCR assay; assay type: functional, cell-based; summary of the method: as §2
KG-1a [20] = experiment: Induction of myeloid differentiation in human KG-1a cells at 20 nM assessed as decrease in SUV39H1 mRNA expression measured after 48 hrs by RT-PCR assay; assay type: functional, cell-based; summary of the method: as §2
KG-1a [21] = experiment: Induction of myeloid differentiation in human KG-1a cells at 20 nM assessed as increase in CD11b mRNA expression measured after 48 hrs by RT-PCR assay; assay type: functional, cell-based; summary of the method: as §2
[22] = molecular target: T1, Histone-lysine N-methyltransferase SUV39H1 (Homo sapiens); conditions: HL-60, dose 20.0 nM, time 48.0 hrs
[23] = molecular target: T1, Histone-lysine N-methyltransferase SUV39H1 (Homo sapiens); conditions: HL-60, dose 20.0 nM, time 48.0 hrs; remark: listed apart in the source
U-937 [24] = experiment: Induction of myeloid differentiation in human U-937 cells at 20 nM in combination with 0.5 uM SAHA measured after 12 hrs by Liu's staining method; assay type: functional, cell-based; summary of the method: as §1
[25] = molecular target: T1, Histone-lysine N-methyltransferase SUV39H1 (Homo sapiens); conditions: HL-60, dose 20.0 nM, time 48.0 hrs; remark: listed apart in the source
HL-60 [26] = experiment: Induction of myeloid differentiation in human HL-60 cells at 20 nM assessed as decrease in SUV39H1 mRNA expression measured after 48 hrs by RT-PCR assay; assay type: functional, cell-based; summary of the method: as §2
KG-1a [27] = experiment: Induction of myeloid differentiation in human KG-1a cells at 20 nM in combination with 0.5 uM SAHA measured after 12 hrs by Liu's staining method; assay type: functional, cell-based; summary of the method: as §1
HL-60 [28] = experiment: Induction of myeloid differentiation in human HL-60 cells at 20 nM assessed as appearance of nuclear segmentation measured after 12 hrs by Liu's staining method; assay type: functional, cell-based; summary of the method: as §3
KG-1a [29] = experiment: Induction of myeloid differentiation in human KG-1a cells at 20 nM assessed as appearance of nuclear segmentation measured after 12 hrs by Liu's staining method; assay type: functional, cell-based; summary of the method: as §3
KG-1a [30] = experiment: Induction of myeloid differentiation in human KG-1a cells at 20 nM assessed as reduction of nucleus to cytoplasm ratio measured after 12 hrs by Liu's staining method; assay type: functional, cell-based; summary of the method: as §3
[31] = molecular target: T1, Histone-lysine N-methyltransferase SUV39H1 (Homo sapiens); conditions: U-937, dose 20.0 nM, time 48.0 hrs; remark: listed apart in the source
[32] = molecular target: T1, Histone-lysine N-methyltransferase SUV39H1 (Homo sapiens); conditions: KG-1a, dose 20.0 nM, time 48.0 hrs; remark: listed apart in the source
[33] = molecular target: T1, Histone-lysine N-methyltransferase SUV39H1 (Homo sapiens); conditions: KG-1a, dose 20.0 nM, time 48.0 hrs; remark: listed apart in the source
HL-60 [34] = experiment: Induction of myeloid differentiation in human HL-60 cells at 20 nM in combination with 0.5 uM SAHA measured after 12 hrs by Liu's staining method; assay type: functional, cell-based; summary of the method: as §1
HL-60 [35] = experiment: Induction of myeloid differentiation in human HL-60 cells at 20 nM assessed as increase in CD11b mRNA expression measured after 48 hrs by RT-PCR assay; assay type: functional, cell-based; summary of the method: as §2
[36] = molecular target: T1, Histone-lysine N-methyltransferase SUV39H1 (Homo sapiens); conditions: U-937, dose 20.0 nM, time 48.0 hrs; remark: listed apart in the source
[37] = molecular target: T1, Histone-lysine N-methyltransferase SUV39H1 (Homo sapiens); conditions: HL-60, dose 20.0 nM, time 48.0 hrs; remark: listed apart in the source
KG-1a [38] = experiment: Induction of myeloid differentiation in human KG-1a cells at 50 nM measured after 12 hrs by Liu's staining method; assay type: functional, cell-based; summary of the method: as §1
HL-60 [39] = experiment: Induction of myeloid differentiation in human HL-60 cells at 50 nM measured after 12 hrs by Liu's staining method; assay type: functional, cell-based; summary of the method: as §1
U-937 [40] = experiment: Induction of myeloid differentiation in human U-937 cells at 50 nM measured after 12 hrs by Liu's staining method; assay type: functional, cell-based; summary of the method: as §1

CN1C(=O)[C@@]23C[C@]4([C@]56C[C@@]78SS[C@@](CO)(C(=O)N7[C@H]5Nc5ccccc56)N(C)C8=O)c5ccccc5N[C@@H]4N2C(=O)[C@]1(CO)SS3.Cc1sc2c(c1C)C(c1ccc(Cl)cc1)=N[C@@H](CC(=O)OC(C)(C)C)c1nnc(C)n1-2
active: Activity (HL-60 [2]) | Activity (KG-1a [4])
inactive: Activity (HL-60 [1]) | Activity (U-937 [3]) | Activity (KG-1a [5]) | Activity (U-937 [6])

CN1C(=O)[C@@]23C[C@]4([C@]56C[C@@]78SS[C@@](CO)(C(=O)N7[C@H]5Nc5ccccc56)N(C)C8=O)c5ccccc5N[C@@H]4N2C(=O)[C@]1(CO)SS3.O=C(CCCCCCC(=O)Nc1ccccc1)NO
40%: Activity (HL-60 [8]) | Activity (KG-1a [9])
20%: Activity (U-937 [7])

CN1C(=O)[C@@]23C[C@]4([C@]56C[C@@]78SS[C@@](CO)(C(=O)N7[C@H]5Nc5ccccc56)N(C)C8=O)c5ccccc5N[C@@H]4N2C(=O)[C@]1(CO)SS3
active: Activity (KG-1a [12]) | inhibition [13] | Activity (U-937 [14]) | Activity (HL-60 [16]) | inhibition [18] | Activity (HL-60 [19]) | Activity (KG-1a [20]) | Activity (KG-1a [21]) | inhibition [22] | inhibition [23] | inhibition [25] | Activity (HL-60 [26]) | Activity (HL-60 [28]) | Activity (KG-1a [29]) | Activity (KG-1a [30]) | inhibition [32] | inhibition [33] | Activity (HL-60 [35]) | inhibition [37]
inactive: inhibition [10] | inhibition [11] | Activity (U-937 [15]) | Activity (U-937 [17]) | Activity (U-937 [24]) | Activity (KG-1a [27]) | inhibition [31] | Activity (HL-60 [34]) | inhibition [36]

Cc1sc2c(c1C)C(c1ccc(Cl)cc1)=N[C@@H](CC(=O)OC(C)(C)C)c1nnc(C)n1-2
active: Activity (KG-1a [38]) | Activity (HL-60 [39]) | Activity (U-937 [40])
